Measured values taken from publication PMC12393906 (Molecular Therapy, 2025).

Assays:
Recombinant human ERO1α = target: T1, Recombinant human ERO1α (Homo sapiens, UniProt Q96HE7); experiment: fluorescence-based ERO1α activity assay; type: biochemical; conditions: read-out: IC50 (ERO1α activity); mean ± SD, n = 3
T1 sequence (Q96HE7 24-468): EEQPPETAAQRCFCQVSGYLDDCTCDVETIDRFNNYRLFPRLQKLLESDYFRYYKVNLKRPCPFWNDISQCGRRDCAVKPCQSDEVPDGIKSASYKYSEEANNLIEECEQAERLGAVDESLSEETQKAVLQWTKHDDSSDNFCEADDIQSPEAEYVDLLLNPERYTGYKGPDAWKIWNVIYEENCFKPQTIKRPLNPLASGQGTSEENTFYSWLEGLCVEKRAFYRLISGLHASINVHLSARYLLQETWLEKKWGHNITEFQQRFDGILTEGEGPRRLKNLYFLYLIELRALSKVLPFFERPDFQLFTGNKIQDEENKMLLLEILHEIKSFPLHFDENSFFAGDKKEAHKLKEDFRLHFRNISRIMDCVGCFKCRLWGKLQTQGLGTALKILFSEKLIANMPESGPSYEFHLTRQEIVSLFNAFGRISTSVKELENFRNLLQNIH

C57BL/6 mice [1] = experiment: Complete blood counts after intravenous injection; type: in vivo, mouse; conditions: iv 0.3 μg/g BW; 10 min and 8 h after injection
Ero1α/β-null platelets [2] = experiment: Platelet aggregation and ATP secretion in knockout platelets; type: cell-based, mouse
Procedure, shortened: (§1)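 Washed mouse platelets (WT control, C57BL/6 or Ero1α/β-null) were pretreated 20 min at 37°C with 0.1% DMSO vehicle or test compound. After agonist addition, aggregation and ATP secretion were recorded together in a lumi-aggregometer at 37°C with stirring at 1,000 rpm.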

mouse platelets [3] = experiment: CCL5/RANTES in platelet releasates; type: cell-based
Procedure, shortened: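 Washed mouse platelets (5 × 10^8 cells/mL) were pretreated 20 min at 37°C with 0.1% DMSO vehicle or test compound. They were then stimulated 10 min with 0.01 U/mL thrombin or 0.05 μg/mL CRP. CCL5/RANTES in the collected supernatant was quantified by ELISA.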

C57BL/6 mice [4] = experiment: tMCAO-induced ischemic stroke; type: in vivo, mouse; conditions: iv 0.3 μg/g BW after 1 h tMCAO; 23 h reperfusion
Procedure, shortened: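 Male mice, 10–12 weeks, were anaesthetised with 1.2%–1.5% isoflurane in oxygen and given buprenorphine-ER 0.1 μg/g ip. After 1 h MCA occlusion the filament was withdrawn to restore flow. Vehicle (1% DMSO) or test compound was then given iv. After 23 h reperfusion, Bederson score, grip strength and infarct volume were assessed.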

mouse platelets [5] = experiment: Detection of intracellular ROS; type: cell-based; conditions: 5 μM
Procedure, shortened: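 Platelets from C57BL/6, WT control or Ero1α/β CKO mice were pretreated 20 min at 37°C with or without 0.1% DMSO vehicle or test compound. They were loaded with 1 μM DCF for 10 min, then stimulated 5 min with thrombin or CRP, or left unstimulated. DCF fluorescence was read by flow cytometry.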

mouse platelets [6] = experiment: Serotonin secretion; type: cell-based; conditions: 2.5 or 5 μM
mouse platelets [7] = experiment: Platelet aggregation assay and ATP secretion; type: cell-based
Procedure, shortened: as §1

Amplex Red assay = type: biochemical; conditions: Figure 1M, concentration not given
human platelets [8] = experiment: Ca2+ mobilization; type: cell-based
[9] = at concentrations required to reduce ERO1α activity; cited from earlier work
mouse platelets [10] = experiment: Flow cytometry of P-selectin exposure and αIIbβ3 integrin activation; type: cell-based
Procedure, shortened: (§2)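 Washed mouse platelets (2 × 10^8/mL in HEPES-Tyrode; C57BL/6 or Ero1α/β-null) were pretreated 20 min at 37°C with 0.1% DMSO vehicle or test compound. Agonist was added for 5 min at 37°C. Cells were stained 15 min with labelled anti-P-selectin or JON/A (activated αIIbβ3) and read by flow cytometry as geometric mean fluorescence intensity.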

mouse platelets [11] = experiment: Analysis of cell viability; type: cell-based; conditions: 5 μM; incubation 20 minutes to 24 hours
Procedure, shortened: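 Platelets were isolated from ACD blood of C57BL/6, WT control or Ero1α/β CKO mice (8–12 weeks) and washed in HEPES-Tyrode buffer at 2 × 10^8 cells/mL. They were incubated at 37°C with vehicle (0.1% DMSO) or test compound for various times. Cells were then labelled with FITC-annexin V for 20 min and read by flow cytometry.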

Ero1α/β-null platelets [12] = type: cell-based, mouse
Procedure, shortened: as §2

C57BL/6 mice [13] = experiment: FeCl3-induced carotid arterial thrombosis; type: in vivo, mouse; conditions: for time to occlusion (TTO): iv 0.3 μg/g BW
Procedure, shortened: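 Male and female mice, 8–12 weeks, were anaesthetised with ip ketamine/xylazine. A 2 × 2 mm filter disc carrying 1.2 μL of 7 or 10% FeCl3 was placed on the carotid artery for 2 min. Flow was monitored by Doppler flow meter. TTO was the time from disc removal to stable occlusion (no flow for 5 min).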

human platelets [14] = experiment: Platelet aggregation assay and ATP secretion; type: cell-based; conditions: 1 μM; 0.015 U/ml thrombin or 0.05 µg/ml CRP
Procedure, shortened: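 Washed human platelets, isolated from ACD blood with PGE1 washes and resuspended in HEPES-Tyrode, were pretreated 20 min at 37°C with 0.1% DMSO vehicle or test compound. After agonist addition, aggregation and ATP secretion were recorded in a lumi-aggregometer at 37°C, stirring at 1,000 rpm.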

[15] = 1 or 2.5 μM, 0.015 U/mL thrombin or 0.05 μg/mL CRP

Structure (SMILES): O=C(O)c1cc(N2N=C(C(F)(F)F)/C(=C/c3ccc(-c4ccccc4)o3)C2=O)ccc1Cl [EN460]
- IC50 (Recombinant human ERO1α): 5.5 ± 1.6 µM
- complete blood counts (CBCs) (C57BL/6 mice [1]): did not alter CBCs
- ATP secretion (Ero1α/β-null platelets [2]; 2.5 μM, 0.015 U/mL thrombin): not ATP secretion
- thrombin-induced aggregation (Ero1α/β-null platelets [2]; 2.5 μM, 0.015 U/mL thrombin): markedly inhibited thrombin-induced aggregation
- thrombin-stimulated aggregation and ATP secretion (Ero1α/β-null platelets [2]; 5 μM, 0.015 U/ml thrombin): significantly inhibited both responses
- CCL5 secretion in resting and activated platelets (mouse platelets [3]; 5 μM): appeared to increase CCL5 secretion
- CCL5 secretion from activated platelets (mouse platelets [3]; various concentrations (1-5 μM), thrombin): inhibits CCL5 secretion
- Bederson score (C57BL/6 mice [4]): decreased the Bederson score
- grip strength (C57BL/6 mice [4]): increased grip strength
- infarct volume (C57BL/6 mice [4]): significantly reduced infarct volume
- agonist-induced DCF signal (ROS) (mouse platelets [5]; after thrombin): reduced the signal
- ROS production in resting platelets (mouse platelets [5]; no agonist): moderately increased ROS production
- serotonin secretion from resting platelets (mouse platelets [6]; no agonist): enhanced serotonin secretion from resting platelets
- serotonin secretion from activated platelets (mouse platelets [6]; thrombin or CRP): either enhancing or inhibiting secretion
- ATP secretion (mouse platelets [7]; 1 μM, 0.5 µM U46619): without affecting ATP secretion
- platelet aggregation (mouse platelets [7]; 1 μM, 0.5 µM U46619): completely inhibited U46619-induced platelet aggregation
- platelet aggregation and ATP secretion (mouse platelets [7]; 5 μM, 0.5 µM U46619): abolished both responses
- platelet aggregation and ATP secretion (mouse platelets [7]; 5 μM, 0.015 U/mL thrombin or 0.05 μg/mL CRP): markedly inhibited platelet aggregation and ATP secretion
- platelet aggregation and ATP secretion (mouse platelets [7]; 1-5 µM, 0.5 µM A23187): also inhibited platelet aggregation and ATP secretion
- platelet aggregation and ATP secretion (mouse platelets [7]; 1-5 µM, high concentration of thrombin (0.1 U/ml)): significantly inhibited both responses
- ATP secretion (mouse platelets [7]; [15]): had no effect on ATP secretion
- platelet aggregation (mouse platelets [7]; [15]): significantly inhibited aggregation
- platelet aggregation and ATP secretion (mouse platelets [7]; 2.5 or 5 μM, high concentration of CRP (0.2 µg/ml)): significantly inhibited both responses
- inhibition of H2O2 activity (Amplex Red assay): inhibits H2O2 activity
- thrombin-induced Ca2+ influx (human platelets [8]; 0.5 μM): reduced thrombin-induced Ca^2+ influx
- Ca2+ release and influx (human platelets [8]; 2 or 5 μM, activated human platelets): significantly inhibited both Ca^2+ release and influx
- thiol reactivity [9]: exhibits thiol reactivity
- P-selectin exposure and αIIbβ3 integrin activation (mouse platelets [10]; 1-5 µM, low agonist: 0.01 U/mL thrombin, 0.025 μg/mL CRP, 0.5 μM U46619, 0.5 μM A23187, concentration-dependent): inhibited
- P-selectin exposure and αIIbβ3 integrin activation (mouse platelets [10]; 2.5 or 5 μM, high agonist: thrombin 0.1 U/mL or CRP 0.2 μg/mL, weaker effect): still observed
- P-selectin exposure and αIIbβ3 integrin activation in resting platelets (mouse platelets [10]; M6766 5 μM, EN460 2.5 or 5 μM, no agonist): appeared to enhance both events
- annexin V binding (platelet viability) (mouse platelets [11]): markedly increased annexin V binding within 20 min
- P-selectin exposure and αIIbβ3 integrin activation in resting platelets (Ero1α/β-null platelets [12]; M6766 5 μM, EN460 2.5 μM, no agonist): appeared to increase the levels of these surface markers
- agonist-induced P-selectin exposure and αIIbβ3 integrin activation (Ero1α/β-null platelets [12]; various concentrations, 0.01 U/mL thrombin, 0.025 μg/mL CRP): significantly reduced
- carotid arterial thrombosis (time to occlusion) (C57BL/6 mice [13]; 0.1 μg/g BW, 7% FeCl3): did not inhibit carotid arterial thrombosis
- time to occlusion (TTO) (C57BL/6 mice [13]; 7% FeCl3): significantly prolonged the time to occlusion
- time to occlusion (TTO) (C57BL/6 mice [13]; 10% FeCl3): did not affect TTO
- platelet aggregation and ATP secretion (human platelets [14]): had no effect
